Laboratory results from ChEMBL document CHEMBL4000256, “Light-Regulated NO Release as a Novel Strategy To Overcome Doxorubicin Multidrug Resistance” (ACS Med Chem Lett, 2017).
Calls of active or inactive are those of the source. The calls are words filed in the database; no cut-off is given here.

Legend:
H9c2 [1] = test: Dark toxicity against rat H9c2 cells at 5 uM measured after 20 mins by spectrophotometric method; assay type: cell-based; conditions: h9c2, 20 min
Method in brief: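 Human fibroblasts or rat H9c2 cardiomyocytes kept 20 min at room temperature in PBS, either in the dark or irradiated at λexc 400 nm, 7 mW/cm2, with or without 5 μM test agent. Cytotoxicity measured in triplicate; means ± SD, n = 3.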

[2] = target: T1, Broad substrate specificity ATP-binding cassette transporter ABCG2 (Homo sapiens, UniProt Q9UNQ0); test: Inhibition of BCRP in 7 mW/cm'2 irradiated human M14 cells assessed as nitration of tyrosine in BCRP at 5 uM measured after 20 mins by immunoblotting
T1 sequence (Q9UNQ0 whole entry): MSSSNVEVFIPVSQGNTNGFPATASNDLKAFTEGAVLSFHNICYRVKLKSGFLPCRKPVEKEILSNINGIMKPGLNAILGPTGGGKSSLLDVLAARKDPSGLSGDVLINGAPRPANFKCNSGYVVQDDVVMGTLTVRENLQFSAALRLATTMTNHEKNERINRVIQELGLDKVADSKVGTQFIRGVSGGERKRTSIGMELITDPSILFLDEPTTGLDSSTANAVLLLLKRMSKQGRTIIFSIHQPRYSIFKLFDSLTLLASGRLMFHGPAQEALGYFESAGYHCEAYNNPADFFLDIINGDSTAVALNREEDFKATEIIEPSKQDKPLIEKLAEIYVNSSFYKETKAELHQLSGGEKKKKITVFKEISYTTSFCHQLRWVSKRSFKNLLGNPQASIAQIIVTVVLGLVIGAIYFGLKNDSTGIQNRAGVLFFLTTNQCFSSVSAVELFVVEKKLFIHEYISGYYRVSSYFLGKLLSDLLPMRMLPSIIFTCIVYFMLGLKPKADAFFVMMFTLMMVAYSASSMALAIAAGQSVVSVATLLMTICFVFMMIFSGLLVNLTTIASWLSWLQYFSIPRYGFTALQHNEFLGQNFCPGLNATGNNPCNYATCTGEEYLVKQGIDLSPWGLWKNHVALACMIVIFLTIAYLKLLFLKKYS
Method in brief: (§1)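 M14 melanoma cells held 20 min at room temperature in PBS under 400 nm light (7 mW/cm2) with 5 μM compound, alone or with equimolar doxorubicin. Nitrated ABC transporters (Pgp, MRP1, MRP4, BCRP) detected by immunoblot.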

Homo sapiens [3] = organism: Homo sapiens; test: Inhibition of ABC transporter in 7 mW/cm'2 irradiated human M14 cells assessed as increase in nitrite release at 5 uM measured after 20 mins by Griess reagent based spectrophotometric method
Method in brief: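 M14 melanoma cells held 20 min at room temperature in PBS, either in the dark or under 400 nm light (7 mW/cm2), with 5 μM compound alone or alongside 5 μM doxorubicin. Nitrite in the supernatant measured by Griess assay, in triplicate, n = 3.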

[4] = target: T2, ATP-binding cassette sub-family C member 4 (Homo sapiens, UniProt O15439); test: Inhibition of MRP4 in 7 mW/cm'2 irradiated human M14 cells assessed as nitration of tyrosine in MRP4 at 5 uM measured after 20 mins by immunoblotting; method in brief: as §1
T2 sequence (O15439 whole entry): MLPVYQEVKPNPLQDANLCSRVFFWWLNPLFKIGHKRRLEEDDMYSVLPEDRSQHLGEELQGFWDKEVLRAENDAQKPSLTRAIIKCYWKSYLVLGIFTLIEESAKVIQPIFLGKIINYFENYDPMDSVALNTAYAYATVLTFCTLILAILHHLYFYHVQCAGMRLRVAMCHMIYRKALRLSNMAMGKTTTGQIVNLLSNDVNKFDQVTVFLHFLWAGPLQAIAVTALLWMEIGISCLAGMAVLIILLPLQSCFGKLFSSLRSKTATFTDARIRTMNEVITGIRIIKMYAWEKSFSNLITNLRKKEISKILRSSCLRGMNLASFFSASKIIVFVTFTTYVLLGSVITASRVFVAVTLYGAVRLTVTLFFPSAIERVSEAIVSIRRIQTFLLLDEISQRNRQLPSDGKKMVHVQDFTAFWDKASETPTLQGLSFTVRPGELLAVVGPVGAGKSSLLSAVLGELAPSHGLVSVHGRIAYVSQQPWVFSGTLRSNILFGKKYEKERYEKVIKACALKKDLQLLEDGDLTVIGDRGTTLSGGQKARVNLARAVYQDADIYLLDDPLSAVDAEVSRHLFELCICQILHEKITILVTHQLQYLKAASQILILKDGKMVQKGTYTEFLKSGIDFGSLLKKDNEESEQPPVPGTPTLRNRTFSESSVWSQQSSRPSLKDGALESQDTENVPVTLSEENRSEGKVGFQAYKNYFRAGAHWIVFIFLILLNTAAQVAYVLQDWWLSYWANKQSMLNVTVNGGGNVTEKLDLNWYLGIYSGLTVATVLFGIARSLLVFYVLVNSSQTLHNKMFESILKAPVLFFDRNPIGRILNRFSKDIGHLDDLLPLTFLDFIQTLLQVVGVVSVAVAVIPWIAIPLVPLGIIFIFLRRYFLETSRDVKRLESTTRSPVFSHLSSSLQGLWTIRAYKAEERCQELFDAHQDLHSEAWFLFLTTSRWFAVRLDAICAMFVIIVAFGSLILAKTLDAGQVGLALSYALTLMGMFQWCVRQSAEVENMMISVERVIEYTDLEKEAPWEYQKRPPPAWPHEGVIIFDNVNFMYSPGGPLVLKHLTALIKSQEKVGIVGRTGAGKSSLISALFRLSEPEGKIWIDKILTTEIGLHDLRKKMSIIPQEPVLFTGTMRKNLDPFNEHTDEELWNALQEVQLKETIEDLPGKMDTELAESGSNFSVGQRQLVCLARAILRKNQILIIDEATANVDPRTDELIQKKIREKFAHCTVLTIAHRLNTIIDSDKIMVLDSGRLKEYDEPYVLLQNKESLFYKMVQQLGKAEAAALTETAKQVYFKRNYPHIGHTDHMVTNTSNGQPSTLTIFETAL

[5] = Solubility of the compound in PBS with 3% DMSO; assay type: physicochemical; conditions: buffer
Homo sapiens [6] = organism: Homo sapiens; test: Inhibition of Pgp in 7 mW/cm'2 irradiated human M14 cells assessed as nitration of tyrosine in pgp at 5 uM measured after 20 mins by immunoblotting; method in brief: as §1
H9c2 [7] = test: Cytotoxicity against 7 mW/cm'2 irradiated rat H9c2 cells at 5 uM coadministered with DOX measured after 20 mins by spectrophotometric method; assay type: cell-based; conditions: h9c2, 20 min
Method in brief: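 Cells (M14 melanoma, human fibroblasts or rat H9c2 cardiomyocytes) kept 20 min at room temperature in PBS under 400 nm light (7 mW/cm2), alone or with 5 μM compound, given alone or with equimolar 5 μM doxorubicin. Damage read as extracellular LDH release. Triplicate measurements, n = 3.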

M14 = test: Dark toxicity in human M14 cells assessed as increase in LDH release at 5 uM measured after 20 mins by spectrophotometric method; assay type: cell-based; conditions: m14, 20 min
Method in brief: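 Cells (M14 melanoma, human fibroblasts or rat H9c2 cardiomyocytes) kept 20 min at room temperature in PBS in the dark, with 5 μM compound, given alone or with equimolar 5 μM doxorubicin. Cytotoxicity read as extracellular LDH release. Triplicate measurements, n = 3.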

solubility [5]	Compound	Activity (H9c2 [1])	inhibition (INH) [2]	inhibition (Homo sapiens [3])	inhibition (INH) [4]	inhibition (Homo sapiens [6])	Activity (H9c2 [7])	Activity (M14)
Soluble	COc1cccc2c1C(=O)c1c(O)c3c(c(O)c1C2=O)C[C@@](O)(C(=O)COC(=O)c1ccc(C(=O)NCCCNc2ccc([N+](=O)[O-])c(C(F)(F)F)c2)cc1)C[C@@H]3O[C@H]1C[C@H](N)[C@H](O)[C@H](C)O1.Cl	Non-Toxic	Active	Active	Active	Active		
	NCCCNc1ccc([N+](=O)[O-])c(C(F)(F)F)c1	Non-Toxic	Active	Active	Active	Active	Non-Toxic	Non-Toxic
